Drawing on PubChem BioAssay, this text covers viability, differential viability (reversal) and inhibition for 18 molecules.

A short description of assay [1]: SK-BR-3 cell growth inhibitors, pilot screen, 24 h, human (AID 572;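 active means viability at or below 10% of carrier control in both of two separate runs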;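 further: compound exposure lasted between 18 and 24 h rather than exactly 24 h; 100% = carrier-treated control wells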). To be noted: SK-BR-3 viability, CellTiter-Glo luminescence, at 10 µM, stronger effect = lower value.
Assay [2] is described as follows: HUVEC growth inhibition – cell-based, human, primary screen (AID 575;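 active means viability at or below 30% in both replicate assays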;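 further: 100% = median of untreated cell wells with 0.1% DMSO on each plate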). Particulars: HUVEC proliferation, CellTiter-Glo luminescence, 72 h; at 10 µM; stronger effect = lower value. Summed up:
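Test system: HUVEC primary cells. Quantity: 1250 endothelial cells in each well. Dosing: single-point 10 µM, DMSO 0.1% final. Incubation: 72 h treatment at 37 °C. Measured by: CTG luminescence. Control set: DMSO cell controls and MePR drug controls. Plate: collagen-coated 384-well format.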
A general note: In ATP-based viability assays light output follows the ATP content of the culture.

Assay [3] can be described thus: growth inhibitors of H69AR lung tumor, primary screen, human, duplicate replicates (AID 580).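 Further: 100% = mean luminescence of untreated wells and 0% = no signal.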 Particulars: H69AR lung tumor cells viability, ATP luminescence, 72 h; at 10 µM; stronger effect = lower value.
Assay [4] is described as follows: reversal of MRP1-mediated doxorubicin resistance, pilot screen, H69AR cells, doxorubicin co-treatment (AID 601;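 active means viability loss from added drug above about 55%, and viability with drug at most 40%, in both replicates, limit read from the data, passing the limit was not always enough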). To be noted: CellTiter-Glo, 72 h, at 10 µM; for differential viability (reversal): stronger effect = higher value.
A short description of assay [5]: 384-well plate pilot, post-Golgi transport modulator project, inhibition of yeast transport mutant growth (AID 636; in the data active means inhibition above about 31%). Particulars: absorbance 615 nm, about 18 h, stronger effect = higher value.
Assay [6] in a line: growth suppression of yeast trafficking mutant, preliminary HTS, modulators of trafficking downstream of Golgi apparatus project, 1536-format plate, OD 615 nm (AID 637; in the data active means inhibition above about 30%). To be noted: yeast transport mutant growth, absorbance 615 nm, 18 h; stronger effect = higher value.
The mark [7] stands for this setting: H69AR cells + 2 uM doxorubicin, measured here: viability with 2 uM doxorubicin, stronger effect = lower value.
[8] abbreviates: H69AR cells, compound alone cytotoxicity.

The source made the active and inactive calls.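 How the source made its calls, unless noted: active means viability at or under a set limit in both replicates, limit being median viability minus 3 SD (cut at about 48% in these data, passing the limit was not always enough); inconclusive means at or under the limit in just one replicate; inactive means at or above the limit in both replicates.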

Regarding `Cn1c(=O)[nH]c(=O)c2c1nc(N1CCOCC1)n2CC(O)COc1ccc2ccccc2c1` (centres undefined), the viability – broadly, a read-out of living cells in per cent, often relative to untreated cells – in assay [1] is 70% (inactive); in assay [2], 88.7% (inactive); in assay [3], 88.3% (inactive); in assay [4] (setting [7]), 89.9%; in assay [4] (setting [8]), 88.3%. Further, the differential viability (reversal) in assay [4] (H69AR cells + 2 uM doxorubicin) was -1.6% (inactive). The values for the inhibition in assay [5] and in assay [6] were -6.58% (inactive) and -1.82% (inactive), respectively.

As to `NC(=O)C1(N2CCCCC2)CCN(C(=O)Nc2ccccc2C(F)(F)F)CC1`, the viability in assay [1] is 97% (inactive); in assay [2] it was 105% (inactive); in assay [3] it was 90.9% (inactive); in assay [4] (setting [7]) it was 86.7%; in assay [4] (setting [8]), 90.9%. Moreover, the differential viability (reversal) in assay [4] (H69AR cells + 2 uM doxorubicin) is 4.2% (inactive). Further, the inhibition (in general, the relative decrease from the control value, in per cent) in assay [5] was -0.39% (inactive); in assay [6] it was 5.08% (inactive).

Regarding `COc1cccc(N2CCN(Cc3nc(N)nc(Nc4ccccc4)n3)CC2)c1`, the viability is 119% (inactive) in assay [1]; 89.1% (inactive) in assay [2]; 75.5% (inactive) in assay [3]; 90% in assay [4] (setting [7]); 75.5% in assay [4] (setting [8]). Further, the differential viability (reversal) in assay [4] (H69AR cells + 2 uM doxorubicin) is -14.5% (inactive). Further, the inhibition in assay [5] is -3.77% (inactive); in assay [6], 0.16% (inactive).

Take `CCOC(=O)c1ccc2[nH]c3c(c2c1)CCCCC3=O`: the viability in assay [1] is 80% (inactive); in assay [2], 105% (inactive); in assay [3], 99.5% (inactive); in assay [4] (setting [7]), 90.5%; in assay [4] (setting [8]), 99.5%. Besides, the differential viability (reversal) in assay [4] (H69AR cells + 2 uM doxorubicin) is 8.96% (inactive). Further, the inhibition in assay [5] is -3.6% (inactive); in assay [6] it was -0.73% (inactive).

Take `CCc1c(C)nc2ncnn2c1NCCc1ccc(OC)c(OC)c1`: the viability in assay [1] was 64% (inactive); in assay [2], 103% (inactive); in assay [3], 80.6% (inactive); in assay [4] (setting [7]) it was 81.1%; in assay [4] (setting [8]), 80.6%. The differential viability (reversal) in assay [4] (H69AR cells + 2 uM doxorubicin) is -0.53% (inactive). Further, the inhibition in assay [5] was -7.03% (inactive); in assay [6] it was -0.18% (inactive).

As for `O=C(NC1CC1)C1CCC(=O)N1C1CCCC1` (centres undefined), the viability in assay [1] was 93% (inactive); in assay [2], 102% (inactive); in assay [3], 105% (inactive); in assay [4] (setting [7]), 88.4%; in assay [4] (setting [8]) it was 105%. For the same molecule, the differential viability (reversal) in assay [4] (H69AR cells + 2 uM doxorubicin) is 16.3% (inactive). In addition, the inhibition in assay [5] was -1.17% (inactive); in assay [6] it was 0.33% (inactive).

With `CC(=O)Nc1ccc(S(=O)(=O)CCC#N)cc1`, the viability in assay [1] was 109% (inactive); in assay [2], 89.4% (inactive); in assay [3], 91.7% (inactive); in assay [4] (setting [7]), 98%; in assay [4] (setting [8]), 91.7%. The differential viability (reversal) in assay [4] (H69AR cells + 2 uM doxorubicin) was -6.28% (inactive). For the same molecule, the results for the inhibition in assay [5] and in assay [6] were -1.17% (inactive) and 5.41% (inactive), respectively.

Turning to `CCOc1ccccc1C(=O)Nn1c(C2CCC2)nc2ccccc2c1=O`, the viability is 91% (inactive) in assay [1]; 91.1% (inactive) in assay [2]; 93.7% (inactive) in assay [3]; 112% in assay [4] (setting [7]); 93.7% in assay [4] (setting [8]). The differential viability (reversal) in assay [4] (H69AR cells + 2 uM doxorubicin) is -18% (inactive). The inhibition was -4.11% (inactive) in assay [5] and 2.55% (inactive) in assay [6].

As for `Cc1cc(C)nc(NC2=NCC(=O)N2c2ccc(Cl)cc2)n1`, the viability was 99% (inactive) in assay [1]; 117% (inactive) in assay [2]; 97.1% (inactive) in assay [3]; 95.4% in assay [4] (setting [7]); 97.1% in assay [4] (setting [8]). The differential viability (reversal) in assay [4] (H69AR cells + 2 uM doxorubicin) was 1.69% (inactive). For the same molecule, the results for the inhibition in assay [5] and in assay [6] were -7.03% (inactive) and 0.55% (inactive), respectively.

For the molecule `O=C(Nc1ncc2c(n1)CC(c1ccccc1)CC2=O)c1ccco1` (centres undefined), the viability in assay [1] is 102% (inactive); in assay [2], 98.3% (inactive); in assay [3], 81.8% (inactive); in assay [4] (setting [7]), 76.7%; in assay [4] (setting [8]) it was 81.8%. In assay [4] (H69AR cells + 2 uM doxorubicin), the differential viability (reversal) is 5.16% (inactive). In addition, the figures for the inhibition in assay [5] and in assay [6] were -5.21% (inactive) and -0.16% (inactive), respectively.

As to `COc1ccc(NC(=O)N2CCN(c3nc(-c4cccc(OC)c4)cs3)CC2)cc1`, the viability was 94% (inactive) in assay [1]; 49.3% (inactive) in assay [2]; 82.8% (inactive) in assay [3]; 86.8% in assay [4] (setting [7]); 82.8% in assay [4] (setting [8]). The differential viability (reversal) in assay [4] (H69AR cells + 2 uM doxorubicin) is -4.01% (inactive). The inhibition in assay [5] was -9.59% (inactive); in assay [6] it was -4.52% (inactive).

Take `COc1ccc(CN(Cc2cc3cc4c(cc3[nH]c2=O)OCO4)C(=O)NC2CCCCC2)cc1`: the viability was 85% (inactive) in assay [1]; 63.9% (inactive) in assay [2]; 96.9% (inactive) in assay [3]; 96% in assay [4] (setting [7]); 96.9% in assay [4] (setting [8]). Moreover, the differential viability (reversal) in assay [4] (H69AR cells + 2 uM doxorubicin) is 0.835% (inactive). Besides, the inhibition in assay [5] is 1.22% (inactive); in assay [6], -1.27% (inactive).

`CCN1C(=O)/C(=C/N(C)c2ccccc2)OC1=S`: the viability in assay [1] is 97% (inactive); in assay [2], 91.5% (inactive); in assay [3], 93.7% (inactive); in assay [4] (setting [7]), 94.7%; in assay [4] (setting [8]) it was 93.7%. Moreover, the differential viability (reversal) in assay [4] (H69AR cells + 2 uM doxorubicin) was -0.96% (inactive). The inhibition was -2.6% (inactive) in assay [5] and 8.18% (inactive) in assay [6].

As to `O=C(NCCO)c1cc2ccccc2cc1O`, the viability in assay [1] is 104% (inactive); in assay [2], 110% (inactive); in assay [3] it was 97% (inactive); in assay [4] (setting [7]) it was 115%; in assay [4] (setting [8]), 97%. In addition, the differential viability (reversal) in assay [4] (H69AR cells + 2 uM doxorubicin) is -17.9% (inactive). The inhibition is -3.25% (inactive) in assay [5] and 4.43% (inactive) in assay [6].

For `Cc1ccc2c(c1)C(N1CCCC1=O)CC(c1ccco1)N2` (centres undefined), the viability in assay [1] is 108% (inactive); in assay [2], 74.7% (inactive); in assay [3], 68.7% (inactive); in assay [4] (setting [7]), 66.6%; in assay [4] (setting [8]) it was 68.7%. Further, the differential viability (reversal) in assay [4] (H69AR cells + 2 uM doxorubicin) is 2.15% (inactive). For the same molecule, the inhibition in assay [5] was -5.6% (inactive); in assay [6], -6.51% (inactive).

As for `Cc1cc(C(F)(F)F)nc(NCc2cccnc2)n1`, the viability was 97% (inactive) in assay [1]; 96.4% (inactive) in assay [2]; 92.5% (inactive) in assay [3]; 82.9% in assay [4] (setting [7]); 92.5% in assay [4] (setting [8]). Further, in assay [4] (H69AR cells + 2 uM doxorubicin), the differential viability (reversal) is 9.55% (inactive). Further, the inhibition is -1.04% (inactive) in assay [5] and -1.97% (inactive) in assay [6].

With `C[C@@H]1CCC[C@H](C)N1NC(=O)c1ccc(Cl)c(S(N)(=O)=O)c1`, the viability in assay [1] was 100% (inactive); in assay [2], 88.5% (inactive); in assay [3] it was 99.7% (inactive); in assay [4] (setting [7]), 91.8%; in assay [4] (setting [8]) it was 99.7%. Also, the differential viability (reversal) in assay [4] (H69AR cells + 2 uM doxorubicin) was 7.9% (inactive). Moreover, the inhibition is 0.39% (inactive) in assay [5] and -6.5% (inactive) in assay [6].

`CN/C(=C/[N+](=O)[O-])NCCSCc1ccc(CN(C)C)o1`: the viability in assay [1] is 116% (inactive); in assay [2], 87.7% (inactive); in assay [3] it was 94.2% (inactive); in assay [4] (setting [7]) it was 95%; in assay [4] (setting [8]) it was 94.2%. The differential viability (reversal) in assay [4] (H69AR cells + 2 uM doxorubicin) was -0.85% (inactive). In addition, the inhibition in assay [5] is -2.47% (inactive); in assay [6] it was 4% (inactive).
